Data taken from ChEMBL document CHEMBL1140745, “Rationalizing the activities of diverse cholecystokinin 2 receptor antagonists using molecular field points” (J Med Chem, 2008).
Residues, ends and D or L forms follow the SMILES beside them. *: point of attachment. NHPhenethyl = c1ccc(CCN*)cc1; Boc = CC(C)(C)OC(=O)*

Columns and labels:
[1] = biological target: T1, Cholecystokinin receptor type A (Cavia porcellus, UniProt Q63931); assay: Displacement of [125I]BH-CCK-8S from […] expressed in guinea pig pancreatic cells; assay type: cell-based
T1 sequence (Q63931 whole entry): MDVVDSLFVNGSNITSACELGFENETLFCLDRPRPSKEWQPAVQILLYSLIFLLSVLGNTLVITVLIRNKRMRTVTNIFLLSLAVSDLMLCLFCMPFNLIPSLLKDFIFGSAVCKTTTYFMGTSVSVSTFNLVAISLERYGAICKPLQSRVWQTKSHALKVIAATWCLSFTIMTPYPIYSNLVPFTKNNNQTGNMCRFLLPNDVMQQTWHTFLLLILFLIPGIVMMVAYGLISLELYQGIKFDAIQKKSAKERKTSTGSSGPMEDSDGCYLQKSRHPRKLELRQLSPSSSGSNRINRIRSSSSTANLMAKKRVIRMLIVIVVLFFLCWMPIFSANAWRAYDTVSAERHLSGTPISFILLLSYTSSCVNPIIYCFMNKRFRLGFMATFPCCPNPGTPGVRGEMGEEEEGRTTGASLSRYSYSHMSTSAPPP
Summary of the method: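 Radioligand competition binding on guinea pig pancreas cell homogenates, using 20 pM [125I]BH-CCK-8S as the tracer. Affinity is reported as pKi. Results come from at least three separate experiments.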

[2] = biological target: T2, Gastrin/cholecystokinin type B receptor (Rattus norvegicus) (UniProt P30553); settings: Stomach
T2 sequence (whole entry): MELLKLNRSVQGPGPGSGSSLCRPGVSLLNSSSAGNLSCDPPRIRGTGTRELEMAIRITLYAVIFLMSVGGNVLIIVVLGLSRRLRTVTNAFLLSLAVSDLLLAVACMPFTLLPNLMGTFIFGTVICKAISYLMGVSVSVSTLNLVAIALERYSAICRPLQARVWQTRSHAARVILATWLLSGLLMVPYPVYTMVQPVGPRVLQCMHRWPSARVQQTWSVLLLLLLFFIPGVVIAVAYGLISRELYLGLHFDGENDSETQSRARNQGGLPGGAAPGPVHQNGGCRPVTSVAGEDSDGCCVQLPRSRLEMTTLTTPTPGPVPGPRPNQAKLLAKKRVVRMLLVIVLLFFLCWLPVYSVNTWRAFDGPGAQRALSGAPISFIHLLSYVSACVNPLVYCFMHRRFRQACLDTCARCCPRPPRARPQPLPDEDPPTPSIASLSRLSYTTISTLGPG

Structure (SMILES)	Ki [1] [µM]	pKb [2]
CNc1cccc(NC(=O)N[C@@H]2N=C(c3ccccn3)c3ccccc3N(CC(=O)C(C)(C)C)C2=O)c1 [NETAZEPIDE]	0.398	9.9
C[C@](Cc1c[nH]c2ccccc12)(NC(=O)OC1[C@H]2C[C@@H]3C[C@@H](C[C@H]1C3)C2)C(=O)NC[C@H](NC(=O)CCC(=O)O)c1ccccc1 (stereo partly specified) [CI-988]	0.631	
COc1ccc(CCNC(=O)[C@H](CC(=O)O)NC(=O)[C@H](Cc2ccc3ccccc3c2)NC(=O)[C@H](Cc2c[nH]c3ccccc23)NC(=O)OC(C)(C)C)cc1	0.0631	5.4
Nc1cccc2cc(C(=O)N[C@@H](Cc3ccccc3)C(=O)Nc3cc(C(=O)O)cc(C(=O)O)c3)c(C(=O)NCC34CC5CC(CC(C5)C3)C4)cc12	2.51	9
O=C(O)c1cc(NC(=O)[C@H](Cc2ccccc2)NC(=O)c2cc3cc[nH]c3cc2C(=O)NC2CCCCCC2)cc(C(=O)O)c1	3.16	9.3
CN1C(=O)[C@H](NC(=O)Nc2cccc(-c3nnn[nH]3)c2)N=C(c2ccccc2)c2ccccc21	0.316	8.4
O=C(O)c1cc(NC(=O)[C@H](Cc2ccccc2)NC(=O)C2C3c4ccccc4C(c4ccccc43)C2C(=O)NCC23CC4CC(CC(C4)C2)C3)cc(C(=O)O)c1 (stereo partly specified)		8.3
CC(C)C[C@H](NC(=O)[C@H](Cc1c[nH]c2ccccc12)NC(=O)OC(C)(C)C)C(=O)N[C@@H](CC(=O)O)C(=O)NCCc1ccccc1 (Boc-Trp-Leu-Asp-NHPhenethyl)	7.94	6.9
Nc1cccc2cc(C(=O)NCC34CC5CC(CC(C5)C3)C4)c(C(=O)N[C@@H](Cc3ccccc3)C(=O)Nc3cc(C(=O)O)cc(C(=O)O)c3)cc12	2.51	8.2
CC(=O)N1[C@H](CC23CC4CC(CC(C4)C2)C3)C(=O)N(Cc2ccccc2)c2ccccc2C(=O)C[C@H]1C(=O)NCC(=O)O	7.94	6.8
Cc1cccc(NC(=O)N[C@@H]2N=C(c3ccccc3)c3ccccc3N(C)C2=O)c1 [L-365260]	0.316	7.6
C[C@@H](NC(=O)C[C@@H]1CCCN1C(=O)C1C2c3ccccc3C(c3ccccc32)C1C(=O)NCC12CC3CC(CC(C3)C1)C2)C(=O)O (stereo partly specified)	25.1	7.3
O=C(O)C1C2c3ccccc3C(c3ccccc32)C1C(=O)NCC12CC3CC(CC(C3)C1)C2 (stereo unspecified)		5.6
O=C(O)c1cc(NC(=O)[C@H](Cc2ccccc2)NC(=O)c2cc3cc[nH]c3cc2C(=O)NCC23CC4CC(CC(C4)C2)C3)cc(C(=O)O)c1		9.3
O=C(O)c1cc(NC(=O)[C@H](Cc2ccccc2)NC(=O)c2cc3sccc3cc2C(=O)NCC23CC4CC(CC(C4)C2)C3)cc(C(=O)O)c1	0.794	9.4
O=C(O)c1cc(NC(=O)[C@H](Cc2ccc(I)cc2)NC(=O)c2cc3cc[nH]c3cc2C(=O)NCC23CC4CC(CC(C4)C2)C3)cc(C(=O)O)c1	2	9.1
Cn1ccc2cc(C(=O)N[C@@H](Cc3ccccc3)C(=O)Nc3cc(C(=O)O)cc(C(=O)O)c3)c(C(=O)NCC34CC5CC(CC(C5)C3)C4)cc21	3.98	9.8
O=C(O)c1cccc(NC(=O)c2nc(-c3ccccc3)[nH]c2CC23CC4CC(CC(C4)C2)C3)c1	1.26	6.6
O=C(O)c1cccc(NC(=O)c2nc(C3CCCCC3)[nH]c2COC23CC4CC(CC(C4)C2)C3)c1		9.1
O=C1NN(C(=O)Nc2ccc(Br)cc2)[C@H](c2ccccc2)[C@H]1c1ccccc1	20	5.9
O=C(O)c1cc(NC(=O)[C@H](Cc2ccccc2)NC(=O)c2cc3ccccc3cc2C(=O)NCC23CC4CC(CC(C4)C2)C3)cc(C(=O)O)c1		8.2
